Measured values reported in ChEMBL document CHEMBL1125498, “N-methylated analogs of Ac[Nle28,31]CCK(26-33): synthesis, activity, and receptor selectivity” (J Med Chem, 1992).
Where a SMILES comes first, the peptide text is derived from it. [ ]: non-standard residue; d: D form. sY = N[C@@H](Cc1ccc(OS(=O)(=O)O)cc1)C(=O)O; Nle = CCCC[C@H](N)C(=O)O

Key:
[1] = target: T1, Cholecystokinin receptor type A (Cavia porcellus, UniProt Q63931); experiment: In vitro smooth muscle contraction activity in guinea pig gall bladder cholecystokinin type A receptor; assay type: functional, tissue-based
T1 sequence (Q63931 whole entry): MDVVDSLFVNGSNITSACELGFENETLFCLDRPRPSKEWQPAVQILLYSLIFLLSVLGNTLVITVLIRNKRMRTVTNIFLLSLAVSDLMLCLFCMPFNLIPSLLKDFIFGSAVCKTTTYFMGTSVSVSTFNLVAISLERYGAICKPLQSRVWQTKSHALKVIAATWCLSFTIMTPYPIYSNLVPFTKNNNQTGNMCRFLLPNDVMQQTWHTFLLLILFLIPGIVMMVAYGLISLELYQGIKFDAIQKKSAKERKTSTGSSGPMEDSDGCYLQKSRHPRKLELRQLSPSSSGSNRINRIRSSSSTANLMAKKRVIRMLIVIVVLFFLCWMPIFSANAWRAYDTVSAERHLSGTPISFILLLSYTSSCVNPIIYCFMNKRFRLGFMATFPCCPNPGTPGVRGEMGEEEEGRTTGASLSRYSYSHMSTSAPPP
Outline: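 Isolated guinea pig tissue strips, equilibrated 90 min with periodic tension readjustment and bath changes. Isometric force recorded. Cumulative-free concentration-response curves from increasing peptide concentrations, strips washed three times with 5–15-min intervals between doses. Carbachol test dose (100 nM) measured before, during and after as control. EC50 from curves; points in duplicate, mean ± SEM of at least three experiments.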

Cavia porcellus [2] = species: Cavia porcellus; experiment: Relative Potency(RP %) (EC50) was calculated by using smooth muscle contraction assay in guinea pig stomach with relative to Ac[Nle28,31]CCK(26-33)(EC50); assay type: functional, Muscle tissue
Outline: (§1)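 Same isolated guinea pig tissue contraction set-up: 90 min equilibration, isometric force, increasing peptide concentrations with three washes at 5–15-min intervals, 100 nM carbachol control.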

[3] = target: Cholecystokinin receptor (Cavia porcellus); experiment: In vitro smooth muscle contraction activity in guinea pig ileum consists of two or three CCK receptor subtypes
Cavia porcellus [4] = species: Cavia porcellus; experiment: Relative Potency(RP %) (EC50) was calculated by using smooth muscle contraction assay in guinea pig gallbladder with relative to Ac[Nle28,31]CCK(26-33)(EC50); assay type: functional, Muscle tissue; outline: as §1
[5] = target: Gastrin/cholecystokinin type B receptor (Cavia porcellus); experiment: In vitro smooth muscle contraction activity in guinea pig stomach consisting of CCK/gastrin receptor subtype
Cavia porcellus [6] = species: Cavia porcellus; experiment: Relative Potency(RP %) (EC50) was calculated by using smooth muscle contraction assay in guinea pig ileum with relative to Ac[Nle28,31]CCK(26-33)(EC50); assay type: functional; outline: as §1

Structure (SMILES)	EC50 [1] [nM]	Relative Potency (Cavia porcellus [2])	EC50 [3] [nM]	Relative Potency (Cavia porcellus [4])	EC50 [5] [nM]	Relative Potency (Cavia porcellus [6])
CCCC[C@H](NC(=O)[C@H](Cc1ccc(OS(=O)(=O)O)cc1)NC(=O)[C@H](CC(=O)O)NC(C)=O)C(=O)NCC(=O)N[C@@H](Cc1c[nH]c2ccccc12)C(=O)N[C@@H](CCCC)C(=O)N(C)[C@@H](CC(=O)O)C(=O)N[C@@H](Cc1ccccc1)C(N)=O	2	–	–	–	–	–
CCCC[C@H](NC(=O)[C@H](Cc1ccc(OS(=O)(=O)O)cc1)NC(=O)[C@H](CC(=O)O)NC(C)=O)C(=O)NCC(=O)N[C@@H](Cc1c[nH]c2ccccc12)C(=O)N[C@@H](CCCC)C(=O)N[C@@H](CC(=O)O)C(=O)N(C)[C@@H](Cc1ccccc1)C(N)=O	3	–	–	–	–	–
CCCC[C@H](NC(=O)[C@H](Cc1ccc(OS(=O)(=O)O)cc1)NC(=O)[C@H](CC(=O)O)NC(C)=O)C(=O)NCC(=O)N[C@@H](Cc1c[nH]c2ccccc12)C(=O)N(C)[C@@H](CCCC)C(=O)N[C@@H](CC(=O)O)C(=O)N[C@@H](Cc1ccccc1)C(N)=O	20	10	37	6	140	4
CCCC[C@H](NC(=O)[C@H](Cc1ccc(OS(=O)(=O)O)cc1)NC(=O)[C@H](CC(=O)O)NC(C)=O)C(=O)NCC(=O)N(C)[C@@H](Cc1c[nH]c2ccccc12)C(=O)N[C@@H](CCCC)C(=O)N[C@@H](CC(=O)O)C(=O)N[C@@H](Cc1ccccc1)C(N)=O	53	–	–	–	–	–
CCCC[C@H](NC(=O)[C@H](Cc1c[nH]c2ccccc12)NC(=O)CN(C)C(=O)[C@H](CCCC)NC(=O)[C@H](Cc1ccc(OS(=O)(=O)O)cc1)NC(=O)[C@H](CC(=O)O)NC(C)=O)C(=O)N[C@@H](CC(=O)O)C(=O)N[C@@H](Cc1ccccc1)C(N)=O	0.1	–	–	–	–	–
CCCC[C@H](NC(=O)[C@H](Cc1ccc(OS(=O)(=O)O)cc1)NC(=O)[C@H](CC(=O)O)NC(C)=O)C(=O)NCC(=O)N[C@@H](Cc1c[nH]c2ccccc12)C(=O)N[C@@H](CCCC)C(=O)N[C@@H](CC(=O)O)C(=O)N[C@@H](Cc1ccccc1)C(N)=O	1.2	–	–	–	–	–
CCCC[C@H](NC(=O)[C@H](Cc1c[nH]c2ccccc12)NC(=O)CNC(=O)[C@H](CCCC)NC(=O)[C@H](Cc1ccc(OS(=O)(=O)O)cc1)N(C)C(=O)[C@H](CC(=O)O)NC(C)=O)C(=O)N[C@@H](CC(=O)O)C(=O)N[C@@H](Cc1ccccc1)C(N)=O	1.4	–	–	–	–	–
CCCC[C@H](NC(=O)[C@H](Cc1c[nH]c2ccccc12)NC(=O)[C@@H]1CCCN1C(=O)[C@H](CCCC)NC(=O)[C@H](Cc1ccc(OS(=O)(=O)O)cc1)NC(=O)[C@H](CC(=O)O)NC(C)=O)C(=O)N[C@@H](CC(=O)O)C(=O)N[C@@H](Cc1ccccc1)C(N)=O (Ac-D[sY][Nle]PW[Nle]DF-NH2)	60	25	104	2	54	1.3
